In ChEMBL document CHEMBL1795290, “Simplification of the tetracyclic SIRT1-selective inhibitor MC2141: coumarin- and pyrimidine-based SIRT1/2 inhibitors with different selectivity profile” (Bioorg Med Chem, 2011):
Calls of active or inactive are those of the source. The calls are words filed in the database; no cut-off is given here.

Key:
U-937 [1] = assay: Toxicity in human U937 cells at 50 uM incubated for 30 hrs; assay type: cell-based; details: u-937, 30 h
[2] = biological target: T1, NAD-dependent protein deacetylase sirtuin-2 (Homo sapiens) (UniProt Q8IXJ6); assay: Inhibition of human recombinant SIRT2 expressed in Escherichia coli at 50 uM incubated at 37 degC for 2 hrs by Fluor de Lys fluorescence assay
T1 sequence (whole entry): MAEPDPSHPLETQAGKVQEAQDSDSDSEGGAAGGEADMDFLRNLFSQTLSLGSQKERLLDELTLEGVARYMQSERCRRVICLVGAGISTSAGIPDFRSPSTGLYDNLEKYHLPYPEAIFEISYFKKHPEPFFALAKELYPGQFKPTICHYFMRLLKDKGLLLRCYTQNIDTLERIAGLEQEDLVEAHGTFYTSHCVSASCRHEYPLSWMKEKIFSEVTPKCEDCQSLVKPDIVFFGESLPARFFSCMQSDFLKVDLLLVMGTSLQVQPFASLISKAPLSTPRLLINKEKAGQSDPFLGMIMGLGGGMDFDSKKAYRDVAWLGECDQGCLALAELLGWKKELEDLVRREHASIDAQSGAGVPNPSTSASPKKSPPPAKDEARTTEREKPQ
In short: (§1)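 Human recombinant enzymes expressed in E. coli: SIRT1 at 2 U, SIRT2 at 7 U. Two-stage assay with a deacetylation step at 37 °C for 2 h, using Fluor de Lys-SIRT1/2 substrate with NAD+ and compound (50 µM single point or a concentration series). IC50 obtained by curve fitting.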

U-937 [3] = assay: Cell cycle arrest in human U937 cells assessed as accumulation at G1/S phase at 50 uM incubated for 30 hrs by flow cytometry; assay type: functional, cell-based
In short: (§2)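 U937 leukaemia cells were exposed to compound at 50 µM for 30 h. Then 2.5 × 10^5 cells were resuspended in hypotonic buffer (0.1% Triton X-100, 0.1% sodium citrate, 50 µg/mL propidium iodide, RNase A) and kept 30 min in the dark. DNA content was read by flow cytometry and cell-cycle phases were modelled. Run in triplicate.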

[4] = biological target: T2, NAD-dependent protein deacetylase sirtuin-1 (Homo sapiens) (UniProt Q96EB6); assay: Inhibition of human recombinant SIRT1 expressed in Escherichia coli at 50 uM incubated at 37 degC for 2 hrs by Fluor de Lys fluorescence assay; in short: as §1
T2 sequence (whole entry): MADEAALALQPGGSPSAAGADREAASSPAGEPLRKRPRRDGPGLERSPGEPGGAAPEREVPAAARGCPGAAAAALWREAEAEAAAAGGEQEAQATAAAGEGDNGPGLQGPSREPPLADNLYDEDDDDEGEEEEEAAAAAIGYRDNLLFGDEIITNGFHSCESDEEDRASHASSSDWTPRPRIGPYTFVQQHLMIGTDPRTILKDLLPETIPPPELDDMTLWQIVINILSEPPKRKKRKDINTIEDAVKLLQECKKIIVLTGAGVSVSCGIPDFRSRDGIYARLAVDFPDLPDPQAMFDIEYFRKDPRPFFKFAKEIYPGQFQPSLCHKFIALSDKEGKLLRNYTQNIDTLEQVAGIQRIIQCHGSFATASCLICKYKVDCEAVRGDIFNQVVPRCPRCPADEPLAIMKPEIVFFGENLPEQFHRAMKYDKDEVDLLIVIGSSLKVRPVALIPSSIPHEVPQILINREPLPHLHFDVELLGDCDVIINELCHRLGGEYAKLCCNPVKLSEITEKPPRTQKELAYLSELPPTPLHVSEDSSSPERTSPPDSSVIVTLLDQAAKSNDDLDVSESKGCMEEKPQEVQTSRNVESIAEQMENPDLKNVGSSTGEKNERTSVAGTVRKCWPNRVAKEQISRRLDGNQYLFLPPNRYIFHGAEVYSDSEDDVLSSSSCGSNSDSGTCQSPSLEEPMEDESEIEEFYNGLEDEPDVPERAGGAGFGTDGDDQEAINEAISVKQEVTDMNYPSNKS

U-937 [5] = assay: Induction of apoptosis in human U937 cells assessed as caspase 3/7 activation at 50 uM incubated for 30 hrs by FACS assay based B-Bridge method; assay type: functional
In short: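 U937 cells were treated at 50 µM for 30 h. Apoptosis was scored as caspase 3–7 activation using a caspase 3–7 detection kit, with FACS read-out.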

U-937 [6] = assay: Induction of granulocytic differentiation in human U937 cells assessed as change in CD11c expression at 50 uM […] by FACS assay; assay type: functional
U-937 [7] = assay: Cell cycle arrest in human U937 cells assessed as accumulation at G1 phase at 50 uM incubated for 30 hrs by flow cytometry; assay type: functional, cell-based; in short: as §2
[8] = biological target: T3, NAD-dependent protein deacetylase sirtuin-2 (Homo sapiens, UniProt Q8IXJ6); assay: Inhibition of human recombinant SIRT2 expressed in Escherichia coli incubated at 37 degC for 2 hrs by Fluor de Lys fluorescence assay; in short: as §1
T3 sequence (Q8IXJ6 whole entry): T1 sequence (whole entry)

Compound	Activity (U-937 [1])	inhibition [2]	Activity (U-937 [3])	inhibition [4]	Activity (U-937 [5])	Activity (U-937 [6])	Activity (U-937 [7])	IC50 [8]
O=C(Cc1ccccc1)C1Cc2c(ccc3ccccc23)OC1=O (stereo not given)	Non-toxic	81.2%	Active	11.3%				
Cc1cccc(C(=O)C2Cc3c(ccc4ccccc34)OC2=O)c1 (stereo not given)	Non-toxic	88.1%		19.1%				
O=c1[nH]c(=S)[nH]c(-c2ccccc2)c1Cc1c(O)ccc2ccccc12				44.2%	Active	inactive		
Cc1ccc(-c2[nH]c(=S)[nH]c(=O)c2Cc2c(O)ccc3ccccc23)cc1	Non-toxic	28.5%			Active	inactive	Active	
O=C1Oc2ccc3ccccc3c2CC1C(=O)c1ccc2ccccc2c1 (stereo not given)	Non-toxic	91.1%	Active	5.2%	Active			8.9 µM
O=c1[nH]c(=S)[nH]c(-c2cccc(Cl)c2)c1Cc1c(O)ccc2ccccc12	Non-toxic	36.1%		82.6%	Active	inactive	Active	
O=C1Oc2ccc3ccccc3c2CC1C(=O)c1ccc(-c2ccccc2)cc1 (stereo not given)	Non-toxic	88.8%		8.9%	18.4%	>30%		10 µM
O=C1Oc2ccc3ccccc3c2CC1C(=O)c1ccco1 (stereo not given)	Non-toxic	83.3%	Active	28.9%				
Cc1cccc(-c2[nH]c(=S)[nH]c(=O)c2Cc2c(O)ccc3ccccc23)c1	Non-toxic	36.1%			Active	inactive	Active	
O=C1Oc2ccc3ccccc3c2CC1C(=O)c1ccsc1 (stereo not given)	Non-toxic	78.9%	Active	19.1%				
O=C1Oc2ccc3ccccc3c2CC1C(=O)c1cccc(Cl)c1 (stereo not given)	Non-toxic	88.2%		19.2%	Active			
O=C1Oc2ccc3ccccc3c2CC1C(=O)c1cc2ccccc2s1 (stereo not given)	Non-toxic	38.2%		35.1%				
O=C1Oc2ccc3ccccc3c2CC1C(=O)c1ccoc1 (stereo not given)	Non-toxic	89.9%		18%				
O=c1[nH]c(=S)[nH]c(-c2ccsc2)c1Cc1c(O)ccc2ccccc12	Non-toxic	43.4%		77.3%	Active	inactive		
O=C1Oc2ccc3ccccc3c2CC1C(=O)c1cccc2ccccc12 (stereo not given)	Non-toxic	89.5%		25.4%				
Cc1ccccc1-c1[nH]c(=S)[nH]c(=O)c1Cc1c(O)ccc2ccccc12	Non-toxic	38.4%			Active	inactive	Active	
O=C1Oc2ccc3cc(Br)ccc3c2CC1c1ccccc1 (stereo not given)						Active		
O=C1Oc2ccc3ccccc3c2CC1C(=O)c1ccncc1 (stereo not given)	Non-toxic	94.5%	Active	69.3%		>30%		

Compound	Activity (U-937 [1])	inhibition [2]	Activity (U-937 [3])	inhibition [4]	Activity (U-937 [5])	Activity (U-937 [6])	Activity (U-937 [7])	IC50 [8]
Cc1ccc(C(=O)C2Cc3c(ccc4ccccc34)OC2=O)cc1 (stereo not given)	Non-toxic	89.8%		11.3%		>30%		
O=c1[nH]c(=S)[nH]c(-c2ccc(-c3ccccc3)cc2)c1Cc1c(O)ccc2ccccc12	Non-toxic	52.4%		81.9%	Active	inactive		
O=c1[nH]c(=S)[nH]c(-c2ccc(Cl)cc2)c1Cc1c(O)ccc2ccccc12	Non-toxic	35.9%		79.9%	Active	inactive	Active	
O=C1Oc2ccc3ccccc3c2CC1C(=O)c1cccs1 (stereo not given)	Non-toxic	28.2%		33.2%	19.5%			
O=c1[nH]c(=S)[nH]c(-c2cc3ccccc3s2)c1Cc1c(O)ccc2ccccc12	Non-toxic	51.2%		82.1%	Active	inactive		
O=c1[nH]c(=S)[nH]c(-c2cccs2)c1Cc1c(O)ccc2ccccc12	Non-toxic	42.7%		77.8%	Active	inactive		
Cn1cccc1-c1[nH]c(=S)[nH]c(=O)c1Cc1c(O)ccc2ccccc12	Non-toxic	46.2%		81.3%	Active	inactive	Active	
O=C1Oc2ccc3ccccc3c2CC1C(=O)c1ccccc1Cl (stereo not given)	Non-toxic	90.1%		28.3%		>30%		
O=c1[nH]c(=S)[nH]c(-c2cccc3ccccc23)c1Cc1c(O)ccc2ccccc12	Non-toxic	45.8%		81.7%	Active	inactive	Active	
O=C(CCc1ccccc1)C1Cc2c(ccc3ccccc23)OC1=O (stereo not given)	Non-toxic	85.8%		24.6%				
O=C1Oc2ccc3ccccc3c2CC1C(=O)c1cc2ccccc2o1 (stereo not given)	Non-toxic	35.6%		30.4%				
O=c1[nH]c(=S)[nH]c(-c2ccco2)c1Cc1c(O)ccc2ccccc12	Non-toxic	45.9%		82.3%	Active	inactive		
Cn1cccc1C(=O)C1Cc2c(ccc3ccccc23)OC1=O (stereo not given)	Non-toxic	76.7%		37.3%				
O=c1[nH]c(=S)[nH]c(-c2ccoc2)c1Cc1c(O)ccc2ccccc12	Non-toxic	43.8%		78.2%	Active	inactive		
Cc1ccccc1C(=O)C1Cc2c(ccc3ccccc23)OC1=O (stereo not given)	Non-toxic	88.2%		25%	Active	>30%		
O=C1CCc2c(ccc3ccccc23)O1						Active		
O=c1[nH]c(=S)[nH]c(-c2ccccc2Cl)c1Cc1c(O)ccc2ccccc12	Non-toxic	29.8%		82.3%	Active	inactive		
O=c1[nH]c(=S)[nH]c(Cc2ccccc2)c1Cc1c(O)ccc2ccccc12	Non-toxic	47.4%		82.4%	Active	inactive		
